Measured values reported in ChEMBL document CHEMBL4699489, “Optimized Opioid-Neurotensin Multitarget Peptides: From Design to Structure-Activity Relationship Studies” (J Med Chem, 2020).
Active and inactive are the calls of the source. Numbered stars: 1 amine (or outer) side, 2 acyl side, 3 side chain; on linkers, the order of the positions; unused ones are H or OH. Square brackets hold non-standard residues; d marks the D form. Peptide text beside a SMILES is read from it. X1 = O=C1[C@@H](N[*:1])Cc2ccccc2CN1CCC(=O)[*:2]; X2 = O=C([C@@H]1Cc2cc(O)ccc2CN1[*:1])[*:2]; Dmt = Cc1cc(O)cc(C)c1C[C@H](N)C(=O)O; mTyr = N[C@@H](Cc1cccc(O)c1)C(=O)O; β3hR = N=C(N)NCCC[C@H](N)CC(=O)O; Tle = CC(C)(C)[C@H](N)C(=O)O

Assays:
Mu-type opioid receptor [1] = biological target: T1, Mu-type opioid receptor (Homo sapiens, UniProt P35372); assay: Agonist activity at human MOR expressed in human U2OS cells assessed as increase in beta arrestin2 recruitment incubated for 90 mins by pathhunter beta-arrestin assay relative to DAMGO; type: cell-based; conditions: filed as partial agonist
T1 sequence (P35372 whole entry): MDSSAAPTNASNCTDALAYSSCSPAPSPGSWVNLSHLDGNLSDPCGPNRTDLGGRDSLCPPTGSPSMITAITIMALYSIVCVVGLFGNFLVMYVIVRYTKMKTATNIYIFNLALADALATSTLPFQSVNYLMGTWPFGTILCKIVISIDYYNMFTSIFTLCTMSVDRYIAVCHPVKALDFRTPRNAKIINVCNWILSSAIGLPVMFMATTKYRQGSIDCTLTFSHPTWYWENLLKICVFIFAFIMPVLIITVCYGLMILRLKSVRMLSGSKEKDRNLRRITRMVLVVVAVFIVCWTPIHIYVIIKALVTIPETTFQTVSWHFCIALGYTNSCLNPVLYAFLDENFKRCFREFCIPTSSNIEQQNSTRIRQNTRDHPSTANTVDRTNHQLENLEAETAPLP
Method in brief: (§1)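 U2OS cells stably coexpressing hMOR and enzyme acceptor-tagged β-arrestin-2, seeded at 5000 cells/well and kept 24 h at 37 °C. Graded peptide concentrations in PBS added for 90 min at 37 °C, then detection mix for 60 min at room temperature. Chemiluminescence read-out. EC50 and Emax (relative to DAMGO) by nonlinear regression. Duplicate, three independent experiments.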

Mus musculus [2] = assay: Antinociceptive activity in CD-1 mouse model of thermal-induced nociception assessed as maximum possible effect at 1.82 umol/kg, sc measured at 1 hr by tail-flick test; type: functional; conditions: dose 1.82 µmol/kg
[3] = biological target: T2, Delta-type opioid receptor (Homo sapiens, UniProt P41143); assay: Agonist activity at human DOR stably expressed in CHO cell membranes assessed as stimulation of [35S]-GTPgammaS binding incubated for 1 hr by liquid scintillation counting assay relative to DPDPE; type: functional; conditions: time 60.0 min
T2 sequence (P41143 whole entry): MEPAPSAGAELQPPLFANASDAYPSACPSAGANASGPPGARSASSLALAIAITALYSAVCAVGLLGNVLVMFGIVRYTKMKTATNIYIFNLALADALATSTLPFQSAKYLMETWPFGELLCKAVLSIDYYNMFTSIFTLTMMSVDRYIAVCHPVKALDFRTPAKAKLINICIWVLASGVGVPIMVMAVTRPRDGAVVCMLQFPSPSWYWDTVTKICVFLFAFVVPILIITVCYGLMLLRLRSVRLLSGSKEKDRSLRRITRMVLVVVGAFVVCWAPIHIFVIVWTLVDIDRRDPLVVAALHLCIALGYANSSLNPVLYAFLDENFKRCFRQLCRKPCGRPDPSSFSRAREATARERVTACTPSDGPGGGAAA
Method in brief: (§2)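 Membranes from CHO cells stably expressing hMOR, hDOR or hKOR, prepared in 20 mM HEPES, 10 mM MgCl2, 100 mM NaCl, pH 7.4. Membranes (5–10 μg) incubated with 0.05 nM [35S]GTPγS, 10 μM GDP and graded peptide concentrations, 60 min at 25 °C. Nonspecific binding with 10 μM GTPγS, basal without ligand. GF/B filtration, scintillation counting. EC50 and Emax by nonlinear regression; Emax relative to DAMGO, DPDPE or U69,593. Duplicate, three independent experiments.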

Mu-type opioid receptor [4] = biological target: T1, Mu-type opioid receptor; assay: Displacement of [3H]-DAMGO from recombinant human mu opioid receptor expressed in CHO cell membrane incubated for 60 mins by liquid scintillation counting method; type: cell membranes
Method in brief: (§3)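 Membranes from CHO-hMOR, -hDOR or -hKOR cells, homogenized and washed in 50 mM Tris-HCl pH 7.4. Membranes (15–20 μg) incubated with [3H]DAMGO (MOR), [3H]diprenorphine (DOR) or [3H]U69,593 (KOR) plus graded peptide, 60 min at 25 °C. Nonspecific binding with 1–10 μM of the unlabelled ligand. GF/C filtration, scintillation counting. Ki by Cheng–Prusoff. Duplicate, three independent experiments.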

Mus musculus [5] = assay: Antinociceptive activity in CD-1 mouse model of thermal-induced nociception assessed as increase in tail withdrawal latency 1.82 umol/kg, sc measured after 2 to 24 hrs by tail-flick test; type: functional, organism-based; conditions: dose 1.82 µmol/kg, time hrs 2-24
Method in brief: (§4)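 Male CD-1 mice, 30–35 g, 8 weeks old, 5–6 per group, each mouse tested once. Peptide or saline given sc. Radiant-heat tail-flick latency measured before dosing and at 15 min, 30 min, hourly to 8 h, and at 24 h, with a 10 s cutoff. %MPE = [(test latency − basal latency)/(cutoff − basal latency)] × 100. Two-way ANOVA with Bonferroni post hoc test, P < 0.05.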

[6] = biological target: T3, Kappa-type opioid receptor (Homo sapiens, UniProt P41145); assay: Displacement of [3H]-U69593 from recombinant human kappa opioid receptor expressed in CHO cell membrane incubated for 60 mins by liquid scintillation counting method; type: cell membranes; method in brief: as §3
T3 sequence (P41145 whole entry): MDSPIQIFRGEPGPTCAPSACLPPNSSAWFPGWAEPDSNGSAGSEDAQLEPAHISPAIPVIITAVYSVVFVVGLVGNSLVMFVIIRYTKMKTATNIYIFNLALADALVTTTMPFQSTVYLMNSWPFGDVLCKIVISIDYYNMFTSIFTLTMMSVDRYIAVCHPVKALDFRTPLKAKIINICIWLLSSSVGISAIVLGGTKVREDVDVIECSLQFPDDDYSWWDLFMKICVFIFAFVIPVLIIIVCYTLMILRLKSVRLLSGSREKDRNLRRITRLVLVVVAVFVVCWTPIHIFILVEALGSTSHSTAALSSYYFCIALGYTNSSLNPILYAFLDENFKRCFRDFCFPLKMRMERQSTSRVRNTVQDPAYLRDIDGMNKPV

[7] = biological target: T2, Delta-type opioid receptor; assay: Displacement of [3H]-Diprenorphine from recombinant human delta opioid receptor expressed in CHO cell membrane incubated for 60 mins by liquid scintillation counting method; type: cell membranes; method in brief: as §3
Mu-type opioid receptor [8] = biological target: T1, Mu-type opioid receptor; assay: Agonist activity at human MOR expressed in human U2OS cells assessed as increase in beta arrestin2 recruitment incubated for 90 mins by pathhunter beta-arrestin assay; type: cell-based; method in brief: as §1
[9] = biological target: T2, Delta-type opioid receptor; assay: Agonist activity at human DOR stably expressed in CHO cell membranes assessed as stimulation of [35S]-GTPgammaS binding incubated for 1 hr by liquid scintillation counting assay; type: functional; method in brief: as §2
Mu-type opioid receptor [10] = biological target: T1, Mu-type opioid receptor; assay: Agonist activity at human MOR expressed in CHO cell membranes assessed as stimulation of [35S]-GTPgammaS binding incubated for 1 hr by liquid scintillation counting assay relative to DAMGO; type: functional; conditions: time 60.0 min; method in brief: as §2
[11] = biological target: T3, Kappa-type opioid receptor; assay: Agonist activity at human KOR stably expressed in CHO cell membranes assessed as stimulation of [35S]-GTPgammaS binding incubated for 1 hr by liquid scintillation counting assay; type: functional; method in brief: as §2
[12] = biological target: T4, Neurotensin receptor type 1 (Homo sapiens, UniProt P30989); assay: Agonist activity at human NTS1 expressed in HEK293 cells co-expressing Galphaq/RlucII/GFP10-Ggamma1/Gbeta1 assessed as increase in Gq activation incubated for 10 mins in presence of coelenterazine 400A by BRET assay relative to NT (8-13); type: cell-based
T4 sequence (P30989 whole entry): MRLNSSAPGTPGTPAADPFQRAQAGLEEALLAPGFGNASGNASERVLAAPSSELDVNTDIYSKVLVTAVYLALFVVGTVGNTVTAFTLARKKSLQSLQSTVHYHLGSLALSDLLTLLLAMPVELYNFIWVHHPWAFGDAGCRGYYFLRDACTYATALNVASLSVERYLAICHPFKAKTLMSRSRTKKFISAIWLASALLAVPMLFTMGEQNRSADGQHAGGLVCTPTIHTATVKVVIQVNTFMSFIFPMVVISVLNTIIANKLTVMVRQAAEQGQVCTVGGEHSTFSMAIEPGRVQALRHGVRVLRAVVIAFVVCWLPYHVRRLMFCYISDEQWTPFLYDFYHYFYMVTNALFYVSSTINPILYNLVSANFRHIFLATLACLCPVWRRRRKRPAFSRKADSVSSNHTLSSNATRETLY

[13] = biological target: T4, Neurotensin receptor type 1; assay: Agonist activity at human NTS1 expressed in HEK293 cells co-expressing Galphaq/RlucII/GFP10-Ggamma1/Gbeta1 assessed as increase in Galphaq activation incubated for 10 mins in presence of coelenterazine 400A by BRET assay; type: cell-based
Mu-type opioid receptor [14] = biological target: T1, Mu-type opioid receptor; assay: Agonist activity at human MOR stably expressed in CHO cell membranes assessed as stimulation of [35S]-GTPgammaS binding incubated for 1 hr by liquid scintillation counting assay; type: functional; method in brief: as §2
[15] = biological target: T4, Neurotensin receptor type 1; assay: Displacement of [125I]-neurotensin from human recombinant NTS1 stably expressed in CHO-K1 cell membranes incubated for 60 mins by gamma counter method
[16] = biological target: Neurotensin receptor type 2 (Homo sapiens, UniProt O95665); assay: Displacement of [125I]-neurotensin from human recombinant NTS2 stably expressed in human 1321N1 cell membranes incubated for 60 mins by gamma counter method
Sequence of Neurotensin receptor type 2 (O95665 whole entry): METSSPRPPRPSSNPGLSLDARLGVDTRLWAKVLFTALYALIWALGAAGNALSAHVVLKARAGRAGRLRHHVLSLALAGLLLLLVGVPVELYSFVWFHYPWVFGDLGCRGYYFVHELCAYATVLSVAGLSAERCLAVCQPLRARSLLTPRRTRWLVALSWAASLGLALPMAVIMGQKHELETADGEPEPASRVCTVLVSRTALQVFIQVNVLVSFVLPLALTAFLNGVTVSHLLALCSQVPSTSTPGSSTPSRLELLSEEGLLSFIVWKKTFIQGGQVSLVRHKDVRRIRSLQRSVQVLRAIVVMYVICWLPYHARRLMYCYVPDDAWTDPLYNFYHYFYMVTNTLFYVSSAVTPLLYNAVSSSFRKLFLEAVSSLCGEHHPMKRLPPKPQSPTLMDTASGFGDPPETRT

Mus musculus [17] = assay: Antinociceptive activity in CD-1 mouse model of thermal-induced nociception assessed as maximum possible effect at 5.52 umol/kg, sc measured at 1 hr interval for 2 to 3 hrs by tail-flick test; type: functional; conditions: dose 5.52 µmol/kg; time hrs 2-3; method in brief: as §4
Mus musculus [18] = assay: Antinociceptive activity in CD-1 mouse model of thermal-induced nociception assessed as increase in tail withdrawal latency at 5.52 umol/kg, sc measured after 3 hrs by tail-flick test; type: functional, organism-based; conditions: dose 5.52 µmol/kg, time hrs >=3; method in brief: as §4
[19] = biological target: T3, Kappa-type opioid receptor; assay: Agonist activity at human KOR stably expressed in CHO cell membranes assessed as stimulation of [35S]-GTPgammaS binding incubated for 1 hr by liquid scintillation counting assay relative to U69593; type: functional; conditions: time 60.0 min; method in brief: as §2
[20] = biological target: T4, Neurotensin receptor type 1; assay: […], ratio of compound EC50 to NT(8-13) EC50 for agonist activity at human NTS1 expressed in HEK293 cells co-expressing Galphaq/RlucII/GFP10-Ggamma1/Gbeta1 assessed as increase in Gq activation incubated for 10 mins in presence of coelenterazine 400A by measuring fold value by BRET assay; type: cell-based; conditions: hek293, 10 min
Mu-type opioid receptor [21] = biological target: T1, Mu-type opioid receptor; assay: Potency index, ratio of PK20 Ki to test compound Ki for displacement of [3H]-DAMGO from recombinant human mu opioid receptor expressed in CHO cell membranes
Mus musculus [22] = assay: Antinociceptive activity in CD-1 mouse model of thermal-induced nociception assessed as maximum possible effect at 2.64 uM/kg, sc measured at 1 hr interval for 2 to 7 hrs by tail-flick test; type: functional; conditions: dose 2.64 µmol/kg; time hrs 2-7; method in brief: as §4
Mus musculus [23] = assay: Antinociceptive activity in CD-1 mouse model of thermal-induced nociception assessed as increase in tail withdrawal latency at 2.64 umol/kg, sc measured up to 8 hrs by tail-flick test; type: functional, organism-based; conditions: dose 2.64 µmol/kg, time hrs <=8; method in brief: as §4

Compound | Emax (Mu-type opioid receptor [1]) [%] | Emax ([3]; filed as agonist) [%] | Ki (Mu-type opioid receptor [4]) [nM] | Ki [6] [nM] | Ki [7] [nM] | EC50 (Mu-type opioid receptor [8]) [nM] | EC50 [9] [nM] | Emax (Mu-type opioid receptor [10]; filed as agonist) [%] | EC50 [11] [nM] | Emax [12] [%] | EC50 [13] [nM] | EC50 (Mu-type opioid receptor [14]) [nM] | Ki [15] [nM] | Ki [16] [nM] | Emax ([19]; filed as partial agonist) [%] | Ratio Ki (Mu-type opioid receptor [21]) | Emax [19] [%] | also measured
Cc1cc(O)cc(C)c1C[C@H](N)C(=O)N[C@H](CCCNC(=N)N)C(=O)N[C@H]1Cc2ccccc2CN(CCC(N)=O)C1=O | 107 | 104 | 0.14 | 16.6 | 1.51 | 5.53 | 1.27 | 100 | > 10000 | – | – | – | – | – | – | – | – | MPE (Mus musculus [2]): 80%; Activity (Mus musculus [5]): inactive
Cc1cc(O)cc(C)c1C[C@H](N)C(=O)N[C@H](CCCCN)C(=O)N[C@@H](Cc1ccccc1)C(=O)N[C@@H](Cc1ccccc1)C(=O)N[C@@H](CCCCN)C(=O)N[C@@H](CCCCN)C(=O)N1CCC[C@H]1C(=O)N[C@@H](Cc1ccccc1)C(=O)N[C@H](C(=O)N[C@@H](CC(C)C)C(=O)O)C(C)(C)C (H-[Dmt][dK]FFKKPF[Tle]L-OH) | 69 | – | 4.13 | 33.5 | 46.4 | 956 | 479 | – | 47.1 | 101 | 19.1 | 13.3 | 188 | 29.5 | 65 | – | – | Emax ([3]; filed as partial agonist): 78%; MPE (Mus musculus [17]): 80%; Emax (Mu-type opioid receptor [10]; filed as partial agonist): 91%; Activity (Mus musculus [18]): inactive
Cc1cc(O)cc(C)c1C[C@H](N)C(=O)N[C@H](CCCNC(=N)N)C(=O)N[C@H]1Cc2ccccc2CN(CCC(=O)N[C@@H](CCCNC(=N)N)C(=O)N[C@@H](CCCNC(=N)N)C(=O)N2CCC[C@H]2C(=O)N2Cc3ccc(O)cc3C[C@H]2C(=O)N[C@H](C(=O)N[C@@H](CC(C)C)C(=O)O)C(C)(C)C)C1=O (H-[Dmt][dR][X1]RRP[X2][Tle]L-OH) | 67 | 97 | 1.67 | 22.4 | 105 | 934 | 227 | 98 | 399 | 74 | 1900 | 4.56 | 4710 | 1.72 | – | 2 | 20 | Ratio EC50 [20]: 13000
Cc1cc(O)cc(C)c1C[C@H](N)C(=O)N[C@H](CCCNC(=N)N)C(=O)N[C@H]1Cc2ccccc2CN(CCC(=O)N[C@@H](CCCNC(=N)N)C(=O)N[C@@H](CCCNC(=N)N)C(=O)N2CCC[C@H]2C(=O)N[C@@H](Cc2cccc(O)c2)C(=O)N[C@H](C(=O)N[C@@H](CC(C)C)C(=O)O)C(C)(C)C)C1=O (H-[Dmt][dR][X1]RRP[mTyr][Tle]L-OH) | 81 | 110 | 1.73 | 19.9 | 60.9 | 359 | 177 | 95 | 424 | 95 | 6.7 | 6.49 | 12.4 | 0.33 | – | 2 | 28 | –
Cc1cc(O)cc(C)c1C[C@H](NC(=O)[C@@H]1CCCN1C(=O)[C@H](CCCNC(=N)N)NC(=O)C[C@H](CCCNC(=N)N)NC(=O)CCN1Cc2ccccc2C[C@H](NC(=O)[C@@H](CCCNC(=N)N)NC(=O)[C@@H](N)Cc2c(C)cc(O)cc2C)C1=O)C(=O)N[C@H](C(=O)N[C@@H](CC(C)C)C(=O)O)C(C)(C)C (H-[Dmt][dR][X1][β3hR]RP[Dmt][Tle]L-OH) | 68 | 99 | 1.75 | 27.9 | 101 | 1070 | 305 | 94 | 158 | 114 | 0.86 | 28.7 | 4 | 0.003 | 46 | – | – | MPE (Mus musculus [22]): >=80%; Activity (Mus musculus [23]): Active
